Experimental data pooled from the literature.
Each line is one published result; the experiments were not run side by side. pEC50, pIC50: −log10 of the molar value.
Htr2c: 5-hydroxytryptamine receptor 2C (Htr2c, Mus musculus, UniProt P34968)
BACE1: Beta-secretase 1 (BACE1, Homo sapiens, UniProt P56817)
HLA class I histocompatibility antigen, A alpha chain: HLA class I histocompatibility antigen, A alpha chain (Homo sapiens, UniProt P04439)

| Structure (SMILES) | target | assay | measurement | value |
| --- | --- | --- | --- | --- |
| COc1cc(CCN)c(OC)cc1C#N | Htr2c | G protein activation, agonist, BRET | pEC50 | 6.70 |
| C=CCOc1ccc(C(=O)/C=C/c2cccc(F)c2)c(OS(=O)(=O)c2ccc(OC)cc2)c1I | BACE1 | enzyme activity, inhibitor, fluorescence | pIC50 | 4.67 |
| CCN(CC)C(=O)[C@@H]1C=C2c3cccc4[nH]cc(c34)C[C@H]2N(C)C1 | D(2) dopamine receptor (DRD2, Homo sapiens, UniProt P14416) | G protein activation, agonist, BRET | pEC50 | 8.80 |
| COc1cc(CCN)c(OC)cc1Br | Htr2c | G protein activation, agonist, BRET | pEC50 | 8.37 |
| CC(C)C[C@H](NC(=O)[C@@H]1CCCN1C(=O)[C@H](Cc1c[nH]c2ccccc12)NC(=O)[C@H](CC(=O)O)NC(=O)[C@H](Cc1ccc(O)cc1)NC(=O)[C@@H](NC(=O)[C@@H](N)Cc1ccc(O)cc1)C(C)C)C(=O)N[C@H](C(=O)N[C@@H](Cc1ccccc1)C(=O)O)[C@@H](C)O | HLA class I histocompatibility antigen, A alpha chain | cell-free assay | pIC50 | 4.67 |
| CCCC[C@H](NC(C)=O)C(=O)N[C@H]1CC(=O)NCCCC[C@@H](C(=O)N2CCC[C@@H]2C(=O)N[C@@H](C(=O)N2CCC[C@@H]2C(N)=O)C(C)C)NC(=O)[C@H](Cc2c[nH]c3ccccc23)NC(=O)[C@H](CCCNC(=N)N)NC(=O)[C@@H](Cc2ccccc2)NC(=O)[C@@H]2CCCN2C1=O | Melanocyte-stimulating hormone receptor (MC1R, Homo sapiens, UniProt Q01726) | cAMP, agonist | pEC50 | 9.39 |
| CC(C)C[C@H](NC(=O)[C@@H](NC(=O)[C@H](CCCCN)NC(=O)[C@H](CC(=O)O)NC(=O)[C@H](Cc1ccc(O)cc1)NC(=O)[C@H](C)NC(=O)[C@@H](N)CCCNC(=N)N)[C@@H](C)O)C(=O)N[C@@H](Cc1ccc(O)cc1)C(=O)N[C@@H](Cc1ccccc1)C(=O)O | HLA class I histocompatibility antigen, A alpha chain | cell-free assay | pIC50 | 7.82 |
| C=CCOc1ccc(C(=O)/C=C/c2ccc(OC)cc2)c(OS(C)(=O)=O)c1I | BACE1 | enzyme activity, inhibitor, fluorescence | pIC50 | 4.32 |
